# Results reported in ChEMBL document CHEMBL1151428, “Capability of 11 antipneumococcal antibiotics to select for resistance by multistep and single-step methodologies” (2007).
# Legend:
# Type in all cases: functional
# Streptococcus pneumoniae [1] = experiment: Antimicrobial activity against drug-resistant Streptococcus pneumoniae isolate 24 after 50 passages with moxifloxacin measured after 10 antibiotic-free subculture by multi-step resistance selection technique
# Procedure, shortened: (§1)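 Mutants selected by daily broth passage in subinhibitory drug in cation-adjusted Mueller-Hinton broth with 5% lysed horse blood. Stability was tested by 10 daily passages on blood agar without antibiotic, then macrodilution MIC.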
# Streptococcus pneumoniae [2] = experiment: Antimicrobial activity against drug-resistant Streptococcus pneumoniae isolate 24 after 14 passages with Telithromycin measured after 10 antibiotic-free subculture by multi-step resistance selection technique; procedure, shortened: as §1
# Streptococcus pneumoniae [3] = experiment: Antimicrobial activity against drug-resistant Streptococcus pneumoniae isolate 24 by NCCLS M7-A7 method
# Streptococcus pneumoniae [4] = experiment: Antimicrobial activity against drug-resistant Streptococcus pneumoniae isolate 1635 after 49 passages with clarithromycin measured after 10 antibiotic-free subculture by multi-step resistance selection technique
# Streptococcus pneumoniae [5] = experiment: Antimicrobial activity against drug-resistant Streptococcus pneumoniae isolate 1635 after 14 passages with azithromycin measured after 10 antibiotic-free subculture by multi-step resistance selection technique; procedure, shortened: as §1
# Streptococcus pneumoniae [6] = experiment: Antimicrobial activity against drug-resistant Streptococcus pneumoniae isolate 1635 after 14 passages by multi-step resistance selection technique
# Procedure, shortened: (§2)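 Daily serial passage in subinhibitory drug levels in 1 ml cation-adjusted Mueller-Hinton broth with 5% lysed horse blood; fresh broth for tigecycline. Each day, 10 μl were taken from the tube one to two dilutions below the MIC whose turbidity matched the growth control, and used to set the next MIC. […] MIC by macrodilution.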
# Streptococcus pneumoniae [7] = experiment: Antimicrobial activity against drug-resistant Streptococcus pneumoniae isolate 1635 by NCCLS M7-A7 method
# Streptococcus pneumoniae [8] = experiment: Antimicrobial activity against drug-resistant Streptococcus pneumoniae isolate 3243 after 20 passages with moxifloxacin measured after 10 antibiotic-free subculture by multi-step resistance selection technique; procedure, shortened: as §1
# Streptococcus pneumoniae [9] = experiment: Antimicrobial activity against drug-resistant Streptococcus pneumoniae isolate 3243 after 41 passages with clarithromycin measured after 10 antibiotic-free subculture by multi-step resistance selection technique
# Streptococcus pneumoniae [10] = experiment: Antimicrobial activity against drug-resistant Streptococcus pneumoniae isolate 3243 after 33 passages with azithromycin measured after 10 antibiotic-free subculture by multi-step resistance selection technique; procedure, shortened: as §1
# Streptococcus pneumoniae [11] = experiment: Antimicrobial activity against drug-resistant Streptococcus pneumoniae isolate 3243 after 29 passages with Telithromycin measured after 10 antibiotic-free subculture by multi-step resistance selection technique; procedure, shortened: as §1
# Streptococcus pneumoniae [12] = experiment: Antimicrobial activity against drug-resistant Streptococcus pneumoniae isolate 3243 after 50 passages by multi-step resistance selection technique; procedure, shortened: as §2
# Streptococcus pneumoniae [13] = experiment: Antimicrobial activity against drug-resistant Streptococcus pneumoniae isolate 3243 by NCCLS M7-A7 method
# Streptococcus pneumoniae [14] = experiment: Antimicrobial activity against drug-resistant Streptococcus pneumoniae isolate 3676 after 50 passages with moxifloxacin measured after 10 antibiotic-free subculture by multi-step resistance selection technique
# Streptococcus pneumoniae [15] = experiment: Antimicrobial activity against drug-resistant Streptococcus pneumoniae isolate 3274 after 48 passages with Telithromycin measured after 10 antibiotic-free subculture by multi-step resistance selection technique; procedure, shortened: as §1
# Streptococcus pneumoniae [16] = experiment: Antimicrobial activity against drug-resistant Streptococcus pneumoniae isolate 3274 after 50 passages by multi-step resistance selection technique
# Procedure, shortened: (§3)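 Daily serial passage in subinhibitory drug levels in 1 ml cation-adjusted Mueller-Hinton broth with 5% lysed horse blood; fresh broth for tigecycline. Each day, 10 μl were taken from the tube one to two dilutions below the MIC whose turbidity matched the growth control, and used to set the next MIC. MIC by macrodilution.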
# Streptococcus pneumoniae [17] = experiment: Antimicrobial activity against drug-resistant Streptococcus pneumoniae isolate 3274 by NCCLS M7-A7 method
# Streptococcus pneumoniae [18] = experiment: Antimicrobial activity against drug-resistant Streptococcus pneumoniae isolate 2527 after 14 passages with gemifloxacin measured after 10 antibiotic-free subculture by multi-step resistance selection technique; procedure, shortened: as §1
# Streptococcus pneumoniae [19] = experiment: Antimicrobial activity against drug-resistant Streptococcus pneumoniae isolate 2527 after 20 passages with azithromycin measured after 10 antibiotic-free subculture by multi-step resistance selection technique; procedure, shortened: as §1
# Streptococcus pneumoniae [20] = experiment: Antimicrobial activity against drug-resistant Streptococcus pneumoniae isolate 2527 by NCCLS M7-A7 method
# Streptococcus pneumoniae [21] = experiment: Antimicrobial activity against drug-resistant Streptococcus pneumoniae isolate 2527 after 50 passages by multi-step resistance selection technique; procedure, shortened: as §2
# Streptococcus pneumoniae [22] = experiment: Antimicrobial activity against drug-resistant Streptococcus pneumoniae isolate 3665 after 50 passages by multi-step resistance selection technique
# Procedure, shortened: (§4)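 Daily serial passage in broth at subinhibitory drug levels: 1 ml cation-adjusted Mueller-Hinton broth with 5% lysed horse blood; fresh broth for tigecycline. Each day 10 μl inoculum taken from the tube one to two dilutions below MIC matching growth-control turbidity, used to set next MIC. Continued until ≥8-fold MIC rise, minimum 14, maximum 50 passages; MIC read by macrodilution.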
# Streptococcus pneumoniae [23] = experiment: Antimicrobial activity against drug-resistant Streptococcus pneumoniae isolate 3665 by NCCLS M7-A7 method
# Streptococcus pneumoniae [24] = experiment: Antimicrobial activity against drug-resistant Streptococcus pneumoniae isolate 1077 after 49 passages with clindamycin measured after 10 antibiotic-free subculture by multi-step resistance selection technique
# Streptococcus pneumoniae [25] = experiment: Antimicrobial activity against drug-resistant Streptococcus pneumoniae isolate 1077 after 29 passages with azithromycin measured after 10 antibiotic-free subculture by multi-step resistance selection technique; procedure, shortened: as §1
# Streptococcus pneumoniae [26] = experiment: Antimicrobial activity against drug-resistant Streptococcus pneumoniae isolate 1077 after 49 passages by multi-step resistance selection technique; procedure, shortened: as §2
# Streptococcus pneumoniae [27] = experiment: Antimicrobial activity against drug-resistant Streptococcus pneumoniae isolate 1077 after 15 passages with Telithromycin measured after 10 antibiotic-free subculture by multi-step resistance selection technique; procedure, shortened: as §1
# Streptococcus pneumoniae [28] = experiment: Antimicrobial activity against drug-resistant Streptococcus pneumoniae isolate 1077 by NCCLS M7-A7 method
# Streptococcus pneumoniae [29] = experiment: Antimicrobial activity against drug-resistant Streptococcus pneumoniae isolate 1076 after 35 passages with moxifloxacin measured after 10 antibiotic-free subculture by multi-step resistance selection technique; procedure, shortened: as §1
# Streptococcus pneumoniae [30] = experiment: Antimicrobial activity against drug-resistant Streptococcus pneumoniae isolate 1076 after 14 passages with Telithromycin measured after 10 antibiotic-free subculture by multi-step resistance selection technique; procedure, shortened: as §1
# Streptococcus pneumoniae [31] = experiment: Antimicrobial activity against drug-resistant Streptococcus pneumoniae isolate 1076 by NCCLS M7-A7 method
# Streptococcus pneumoniae [32] = experiment: Antimicrobial activity against drug-resistant Streptococcus pneumoniae isolate 3009 after 19 passages with moxifloxacin measured after 10 antibiotic-free subculture by multi-step resistance selection technique; procedure, shortened: as §1
# Streptococcus pneumoniae [33] = experiment: Antimicrobial activity against drug-resistant Streptococcus pneumoniae isolate 3009 after 18 passages with levofloxacin measured after 10 antibiotic-free subculture by multi-step resistance selection technique; procedure, shortened: as §1
# Streptococcus pneumoniae [34] = experiment: Antimicrobial activity against drug-resistant Streptococcus pneumoniae isolate 3009 after 21 passages with gemifloxacin measured after 10 antibiotic-free subculture by multi-step resistance selection technique; procedure, shortened: as §1
# Streptococcus pneumoniae [35] = experiment: Antimicrobial activity against drug-resistant Streptococcus pneumoniae isolate 3009 after 25 passages with clarithromycin measured after 10 antibiotic-free subculture by multi-step resistance selection technique
# Streptococcus pneumoniae [36] = experiment: Antimicrobial activity against drug-resistant Streptococcus pneumoniae isolate 3009 by NCCLS M7-A7 method
# Streptococcus pneumoniae [37] = experiment: Antimicrobial activity against drug-resistant Streptococcus pneumoniae isolate 3009 after 50 passages by multi-step resistance selection technique; procedure, shortened: as §2
# Streptococcus pneumoniae [38] = experiment: Antimicrobial activity against drug-resistant Streptococcus pneumoniae isolate 1635 after 14 passages with clindamycin measured after 10 antibiotic-free subculture by multi-step resistance selection technique
# Streptococcus pneumoniae [39] = experiment: Antimicrobial activity against drug-resistant Streptococcus pneumoniae isolate 37 by NCCLS M7-A7 method
# Streptococcus pneumoniae [40] = experiment: Antimicrobial activity against drug-resistant Streptococcus pneumoniae isolate 37 after 14 passages with Telithromycin measured after 10 antibiotic-free subculture by multi-step resistance selection technique
# Streptococcus pneumoniae [41] = experiment: Antimicrobial activity against drug-resistant Streptococcus pneumoniae isolate 3413 by NCCLS M7-A7 method
# Streptococcus pneumoniae [42] = experiment: Antimicrobial activity against drug-resistant Streptococcus pneumoniae isolate 3413 after 50 passages by multi-step resistance selection technique; procedure, shortened: as §3
# Streptococcus pneumoniae [43] = experiment: Antimicrobial activity against drug-resistant Streptococcus pneumoniae isolate 3413 after 30 passages with Telithromycin measured after 10 antibiotic-free subculture by multi-step resistance selection technique; procedure, shortened: as §1
# Streptococcus pneumoniae [44] = experiment: Antimicrobial activity against drug-resistant Streptococcus pneumoniae isolate 3676 after 44 passages with clarithromycin measured after 10 antibiotic-free subculture by multi-step resistance selection technique
# Streptococcus pneumoniae [45] = experiment: Antimicrobial activity against drug-resistant Streptococcus pneumoniae isolate 3676 after 14 passages with Telithromycin measured after 10 antibiotic-free subculture by multi-step resistance selection technique
# Streptococcus pneumoniae [46] = experiment: Antimicrobial activity against drug-resistant Streptococcus pneumoniae isolate 3676 after 50 passages by multi-step resistance selection technique; procedure, shortened: as §4
# Streptococcus pneumoniae [47] = experiment: Antimicrobial activity against drug-resistant Streptococcus pneumoniae isolate 3676 by NCCLS M7-A7 method
# Streptococcus pneumoniae [48] = experiment: Antimicrobial activity against drug-resistant Streptococcus pneumoniae isolate 3665 after 38 passages with moxifloxacin measured after 10 antibiotic-free subculture by multi-step resistance selection technique
# Streptococcus pneumoniae [49] = experiment: Antimicrobial activity against drug-resistant Streptococcus pneumoniae isolate 3665 after 26 passages with clarithromycin measured after 10 antibiotic-free subculture by multi-step resistance selection technique
# Streptococcus pneumoniae [50] = experiment: Antimicrobial activity against drug-resistant Streptococcus pneumoniae isolate 3665 after 14 passages with Telithromycin measured after 10 antibiotic-free subculture by multi-step resistance selection technique
smiles,measurement,setting,value
CCC[C@@H]1C[C@@H](C(=O)N[C@@H]([C@H]2O[C@H](SC)[C@H](O)[C@@H](O)[C@H]2O)[C@H](C)Cl)N(C)C1 [CLINDAMYCIN],MIC,Streptococcus pneumoniae [1],> 64 µg/mL
same,MIC,Streptococcus pneumoniae [2],> 64 µg/mL
same,MIC,Streptococcus pneumoniae [3],> 64 µg/mL
same,MIC,Streptococcus pneumoniae [4],0.25 µg/mL
same,MIC,Streptococcus pneumoniae [5],0.03 µg/mL
same,MIC,Streptococcus pneumoniae [6],> 64 µg/mL
same,MIC,Streptococcus pneumoniae [7],0.06 µg/mL
same,MIC,Streptococcus pneumoniae [8],0.016 µg/mL
same,MIC,Streptococcus pneumoniae [9],1 µg/mL
same,MIC,Streptococcus pneumoniae [10],0.016 µg/mL
same,MIC,Streptococcus pneumoniae [11],0.03 µg/mL
same,MIC,Streptococcus pneumoniae [12],0.03 µg/mL
same,MIC,Streptococcus pneumoniae [13],0.016 µg/mL
same,MIC,Streptococcus pneumoniae [14],0.016 µg/mL
same,MIC,Streptococcus pneumoniae [15],0.016 µg/mL
same,MIC,Streptococcus pneumoniae [16],0.008 µg/mL
same,MIC,Streptococcus pneumoniae [17],0.016 µg/mL
same,MIC,Streptococcus pneumoniae [18],0.016 µg/mL
same,MIC,Streptococcus pneumoniae [19],0.06 µg/mL
same,MIC,Streptococcus pneumoniae [20],0.008 µg/mL
same,MIC,Streptococcus pneumoniae [21],0.016 µg/mL
same,MIC,Streptococcus pneumoniae [22],0.03 µg/mL
same,MIC,Streptococcus pneumoniae [23],0.016 µg/mL
same,MIC,Streptococcus pneumoniae [24],8 µg/mL
same,MIC,Streptococcus pneumoniae [25],4 µg/mL
same,MIC,Streptococcus pneumoniae [26],4 µg/mL
same,MIC,Streptococcus pneumoniae [27],8 µg/mL
same,MIC,Streptococcus pneumoniae [28],0.016 µg/mL
same,MIC,Streptococcus pneumoniae [29],> 64 µg/mL
same,MIC,Streptococcus pneumoniae [30],> 64 µg/mL
same,MIC,Streptococcus pneumoniae [31],64 µg/mL
same,MIC,Streptococcus pneumoniae [32],0.5 µg/mL
same,MIC,Streptococcus pneumoniae [33],0.5 µg/mL
same,MIC,Streptococcus pneumoniae [34],0.5 µg/mL
same,MIC,Streptococcus pneumoniae [35],1 µg/mL
same,MIC,Streptococcus pneumoniae [36],1 µg/mL
same,MIC,Streptococcus pneumoniae [37],2 µg/mL
same,MIC,Streptococcus pneumoniae [38],> 64 µg/mL
same,MIC,Streptococcus pneumoniae [39],> 64 µg/mL
same,MIC,Streptococcus pneumoniae [40],> 64 µg/mL
same,MIC,Streptococcus pneumoniae [41],0.016 µg/mL
same,MIC,Streptococcus pneumoniae [42],0.008 µg/mL
same,MIC,Streptococcus pneumoniae [43],0.06 µg/mL
same,MIC,Streptococcus pneumoniae [44],0.06 µg/mL
same,MIC,Streptococcus pneumoniae [45],0.03 µg/mL
same,MIC,Streptococcus pneumoniae [46],0.016 µg/mL
same,MIC,Streptococcus pneumoniae [47],0.03 µg/mL
same,MIC,Streptococcus pneumoniae [48],0.03 µg/mL
same,MIC,Streptococcus pneumoniae [49],0.03 µg/mL
same,MIC,Streptococcus pneumoniae [50],0.03 µg/mL
